# Compounds with a hit are over-represented: about 2.8% of the library has one in this group of screens.
# p-CIP stab down: p/CIP-EGFP fusion destabilizers, primary screen, fluorescence, F442A cells. decrease of EGFP signal, % at 10 µM. Q05BA5. 16 h. actives 0.01% (n = 290,000);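 active = EGFP signal decrease of at least 30% at 10 µM or well 3 SD below plate mean, unless failing retest; inactive = the rest, including hits failing retest or dose response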
# Target sequence (Q05BA5 1-1403): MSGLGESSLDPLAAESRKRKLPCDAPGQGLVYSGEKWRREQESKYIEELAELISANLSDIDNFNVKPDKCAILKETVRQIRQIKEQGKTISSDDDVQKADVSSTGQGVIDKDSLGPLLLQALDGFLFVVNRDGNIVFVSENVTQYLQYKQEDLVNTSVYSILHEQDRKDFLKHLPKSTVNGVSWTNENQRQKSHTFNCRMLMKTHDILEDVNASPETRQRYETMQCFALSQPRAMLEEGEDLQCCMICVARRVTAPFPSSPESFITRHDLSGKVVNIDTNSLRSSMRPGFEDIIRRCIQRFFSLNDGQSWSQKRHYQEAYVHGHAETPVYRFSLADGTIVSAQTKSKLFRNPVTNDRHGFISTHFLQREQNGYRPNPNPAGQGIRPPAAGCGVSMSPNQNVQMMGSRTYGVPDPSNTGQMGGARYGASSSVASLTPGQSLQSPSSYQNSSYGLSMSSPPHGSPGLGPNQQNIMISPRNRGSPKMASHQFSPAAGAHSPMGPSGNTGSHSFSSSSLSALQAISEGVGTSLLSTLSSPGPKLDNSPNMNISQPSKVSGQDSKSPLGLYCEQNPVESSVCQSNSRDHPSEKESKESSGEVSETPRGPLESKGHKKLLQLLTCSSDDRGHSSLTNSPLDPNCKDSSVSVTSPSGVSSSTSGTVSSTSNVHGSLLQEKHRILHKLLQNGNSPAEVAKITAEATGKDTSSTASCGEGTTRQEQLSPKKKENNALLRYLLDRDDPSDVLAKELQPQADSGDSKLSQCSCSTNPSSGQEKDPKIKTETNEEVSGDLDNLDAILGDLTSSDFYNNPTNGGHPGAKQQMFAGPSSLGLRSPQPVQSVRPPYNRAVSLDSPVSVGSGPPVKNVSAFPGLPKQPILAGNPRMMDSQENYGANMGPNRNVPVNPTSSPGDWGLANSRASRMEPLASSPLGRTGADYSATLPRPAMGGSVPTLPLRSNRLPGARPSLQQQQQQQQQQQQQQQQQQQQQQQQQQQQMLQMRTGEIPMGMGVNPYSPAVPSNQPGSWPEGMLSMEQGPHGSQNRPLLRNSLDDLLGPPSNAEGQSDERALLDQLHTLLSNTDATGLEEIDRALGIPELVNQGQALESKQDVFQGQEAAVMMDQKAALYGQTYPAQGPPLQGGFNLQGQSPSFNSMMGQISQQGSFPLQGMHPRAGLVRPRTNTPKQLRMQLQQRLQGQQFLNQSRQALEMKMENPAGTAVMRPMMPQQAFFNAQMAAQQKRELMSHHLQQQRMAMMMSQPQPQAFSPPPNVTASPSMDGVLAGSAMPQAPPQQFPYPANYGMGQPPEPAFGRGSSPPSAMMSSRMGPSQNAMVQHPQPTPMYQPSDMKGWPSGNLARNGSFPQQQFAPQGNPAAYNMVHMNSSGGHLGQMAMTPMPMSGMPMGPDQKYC
# T cruzi inh: inhibitors of intracellular T. cruzi growth, primary screen, luminescence, NIH3T3 host cells; inhibition, % (no concentration beside the values); T. cruzi beta-gal in NIH3T3, 90 h; actives 1.4% (n = 300,000); AID 1885, 2009;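 active = mean inhibition across valid replicates above about 55%, limit read from the data; inconclusive = mean below that limit but half or more replicates reach it; inactive = mean below it, under half of replicates reach it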;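 note: signal also drops with host cell toxicity which is not excluded here; 0% = plate median of DMSO wells and 100% = zero luminescence signal; higher percent means less beta-gal luminescence so fewer parasites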
#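 System – NIH/3T3 host cells with β-galactosidase reporter T. cruzi · Doses – single 50 nL compound addition per well in DMSO · Reagent – 5000 T. cruzi trypomastigotes/well · Medium – Low-serum DMEM with 2% FBS · Timing – ≥90 h infection period, 3 h prior cell attachment · Evaluation – parasite load inhibition, % · Technique – GalScreen luminescence, 60 min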
# AI-2 QS modul: Vibrio harveyi AI-2 quorum sensing modulators, primary screen, JMH597 strain, luminescence/OD600 ratio | AID 2094, 2009 | Vibrio harveyi JMH597 AI-2 luminescence/OD600 ratio, 9 h; stronger effect = lower value; strain lacks LuxN and CqsS sensors; 0 = neutral-control median | activity change, % at 7.5 µM | actives 0.4% (n = 300,000); in the data active = activity change below about -75%, passing the limit was not always enough; inconclusive = no clear call, values can overlap the other calls;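 note: luminescence divided by OD600 gain over 9 h not by final OD600 alone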
# UBC13 polyUb: UBC13 polyubiquitin chain formation inhibitors, primary screen, biochemical, TR-FRET, uHTS; inhibition, % at 20 µM; AID 485273, 2010; Ubiquitin-conjugating enzyme E2 N (Homo sapiens), P61088; actives 0.47% (n = 330,000); in the data active = inhibition above about 45%, passing the limit was not always enough; inconclusive = no clear call, values can overlap the other calls
# PP1 counter: PP1-alpha phosphatase inhibitors, primary screen, counter-screen for PP5 inhibitor project, biochemical, fluorescence, OMFP substrate, single point | Serine/threonine-protein phosphatase PP1-alpha catalytic subunit (Homo sapiens), P62136 | purified PP1alpha | inhibition, % at 6.7 µM | actives 0.9% (n = 320,000) | AID 2235, 2010;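 active = inhibition above the mean inhibition of all tested compounds plus 3 SD, computed separately for each screening campaign, cut at about 15% in these data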
# * hit, by the source's call; i = inactive; ? = inconclusive; / = not tested or not shown.
SMILES,p-CIP stab down,T cruzi inh,AI-2 QS modul,UBC13 polyUb,PP1 counter
CCOc1ccc(N=C2SC(C(=O)Nc3ccccc3C#N)C(N)=C2C(=O)Nc2ccc(Cl)cc2)cc1 (stereo unspecified),2,13,38,3,19*
OCC1(CCOc2ccccc2)CCN(Cc2ccc(OC(F)F)cc2)CC1,0,2,13,6,0
COc1ccc2[nH]c(C(=O)O)c(NS(=O)(=O)c3ccc(Cl)s3)c2c1,-4,-3,15,0,3
COc1ccc(Nc2nc(NCC3CCCO3)c3ccccc3n2)c(OC)c1 (stereo unspecified),1,68*,8,11,-2
O=C(NC(=S)Nc1ccccc1N1CCN(C(=O)c2ccccc2)CC1)c1cccs1,-7,-1,40,-4,-4
Cc1cc(C)nc(SCC(=O)NC2=NN=C(c3ccc(Br)cc3)CS2)n1,-2,68*,32,-2,0
Cc1cc(OCCCCCN2CCCC2)ccc1Cl,-6,67*,13,-3,3
Cc1c(NC(=S)NC(=O)c2ccccc2Br)c(=O)n(-c2ccccc2)n1C,-4,0,3,5,-3
CC1(C)C([N+](=O)[O-])C(c2ccc(Cl)cc2)NC(c2ccc(Cl)cc2)C1[N+](=O)[O-] (stereo unspecified),2,58*,6,5,3
COc1ccccc1OCC(=O)NNC(=O)c1cnccn1,-7,-12,13,-8,-6
CSC(=NC#N)N1CCN(c2cccc(Cl)c2)CC1,-4,-6,13,1,2
Cc1ccc2nc(Cl)c3cc(C(=O)NCCCN4CCCC4)sc3c2c1,-1,68*,13,22,-3
O=[N+]([O-])c1ccc(O)c2ncccc12,4,74*,?,-62,14
CC(C)Cc1nnc(NC(=O)c2cccc(S(=O)(=O)N3CCN(C)CC3)c2)s1,/,60*,16,6,-1
CNc1ccc(S(=O)(=O)NCC(=O)NCCCc2ccccc2)cc1[N+](=O)[O-],-16,13,8,-21,1
COc1cccc(CN2CC(C(=O)N3CCOCC3)CCC2=O)c1 (stereo unspecified),4,-1,11,6,-2
NC(=O)c1oc2ccccc2c1NC(=O)c1ccc(F)cc1,9,-12,10,7,-1
O=C(c1ccc2c(c1)[nH]c(=S)n1c3ccccc3nc21)N1CCN(c2ncccn2)CC1,-6,-5,-3,?,-5
COc1ccc(C2Nc3ccc4ccccc4c3-c3c2c(=O)oc2ccccc32)cc1 (stereo unspecified),-6,66*,12,3,-4
O=C(CN1CCN(c2cccc(Cl)c2)CC1)Nc1ccc([N+](=O)[O-])cc1C(=O)Nc1ccccc1F,3,65*,15,-7,-2
Cc1ccc(C)c(N2CCN(C(=O)c3ccc(NC4=NC5CS(=O)(=O)CC5S4)cc3)CC2)c1 (stereo unspecified),-3,-14,17,3,0
O=C1CCCC(=O)N1c1ccc(O)cc1,-16,-6,12,6,2
CCOC(=O)C1(Cc2cccc(OC)c2)CCCN(C(=O)CNC(C)=O)C1 (stereo unspecified),-9,-15,1,-12,-1
CC1(c2cc([N+](=O)[O-])cc([N+](=O)[O-])c2)CC(C)(C)N(C(=O)c2ccccc2)c2ccccc21 (stereo unspecified),-10,67*,21,1,1
O=C(Cc1cccc2ccccc12)NC(NC(=S)Nc1ccccc1Cl)C(Cl)(Cl)Cl (stereo unspecified),7,45,8,4,16*
SMILES,p-CIP stab down,T cruzi inh,AI-2 QS modul,UBC13 polyUb,PP1 counter
O=C(Nc1ccncc1)Nc1ccc(Br)cc1Cl,0,56*,-2,-1,/
CCN(CC)S(=O)(=O)c1cccc(C(=O)OCC(=O)c2ccc3c(c2)NC(=O)CO3)c1,-1,-7,17,4,3
C=CCn1c(C)c(/C=C/c2cc[n+](C)cc2)c2ccccc21,-784,74*,0,i,0
COc1ccccc1CNc1nc(-c2cc(C)n(C)c2C)cs1,-4,/,/,/,/
Cc1cccc(N(CC(O)CON=C2c3ccccc3-c3ccccc32)S(C)(=O)=O)c1 (stereo unspecified),7,60*,16,12,1
C=CCn1c(SCC(C)=O)nc2scc(-c3ccco3)c2c1=O,4,0,34,-3,15*
Oc1c(Cl)cc(CN2CCOCC2)c2cccnc12,/,/,/,-60,-1
CC(C)CC(=O)O/N=C1\C(=O)N(Cc2ccc(Cl)cc2)c2ccc([N+](=O)[O-])cc21,-12,58*,40,-11,17*
CCc1onc(C)c1C(=O)O,6,-5,27,6,-3
CC(C)(C)N1[C@@H](CC(=O)O)c2cc(C(F)(F)F)ccc2S1(=O)=O,/,-9,14,-7,3
Cc1ccc(S(=O)(=O)N2CCC(C(=O)Nc3ccc(S(=O)(=O)N4CCCC4)cc3)CC2)cc1C,/,74*,17,0,-1
CCCN1CCN(CCCNC(=O)c2cc3c(=O)oc4ccc(C)cc4c3s2)CC1,8,12,5,13,-3
CCn1cc([N+](=O)[O-])c(C(=O)N2N=C(c3ccc4ccccc4c3)CC2c2ccccc2O)n1 (stereo unspecified),-6,41,20,-16,9
Cc1ccc(NC(=O)/C=C/c2ccc([N+](=O)[O-])s2)cc1,-20,31,37,-1,-2
NC(=O)c1c(NC(=O)CCCn2cnc([N+](=O)[O-])n2)sc2c1CCCC2,-4,60*,16,6,5
Cc1ccc(OCC(=O)N2CCN(c3nnc(-c4ccc(C)cc4)c4ccccc34)CC2)cc1,-3,61*,-21,-4,7
Cc1ccc2nc(C3CCCN(C(=S)Nc4ccccc4C)C3)[nH]c2c1 (stereo unspecified),-2,67*,21,0,-1
COc1ccc(C(=O)C2CCCN(Cc3c(C)[nH]c4ccccc34)C2)c(OC)c1 (stereo unspecified),-1,62*,3,12,0
COC(=O)c1c(-c2cccc3ccccc23)csc1NC(=O)Cc1ccc(OC)c(OC)c1,-4,57*,6,-1,-1
C=CCn1c(=O)c(C(=O)Nc2cccnc2)c(O)c2ccccc21,1,-8,21,10,2
COc1ccccc1C(=O)Nc1ccnn1C1CCN(Cc2cnc(N(C)C)s2)CC1,2,56*,31,-2,-6
COc1ccc(OC)c(NC(=O)c2ccc(NC3=NC4CS(=O)(=O)CC4S3)cc2)c1 (stereo unspecified),-1,-6,24,10,2
Cc1cc2oc(=O)cc(Cn3ccnc3)c2cc1O,-13,-19,-4,-3,/
O=C(OC(c1ccccc1)c1nccc2ccccc12)c1cc([N+](=O)[O-])cc([N+](=O)[O-])c1 (stereo unspecified),-6,58*,49,-8,0
COCCC(=O)N1CCCC(C(=O)c2ccc(Oc3ccccc3)cc2)C1 (stereo unspecified),4,5,9,5,-4
